Assay [1] addresses Atrial natriuretic peptide receptor (Homo sapiens) (UniProt P20594+P16066+P17342). The assay can be described thus: Selectivity factor, ratio of NVR and VR relative binding potency. It counts as protein assay. To be noted: Oryctolagus cuniculus.
The target of assay [2] is T1, Atrial natriuretic peptide receptor 3 (Homo sapiens) (UniProt P17342).
T1 sequence (whole entry): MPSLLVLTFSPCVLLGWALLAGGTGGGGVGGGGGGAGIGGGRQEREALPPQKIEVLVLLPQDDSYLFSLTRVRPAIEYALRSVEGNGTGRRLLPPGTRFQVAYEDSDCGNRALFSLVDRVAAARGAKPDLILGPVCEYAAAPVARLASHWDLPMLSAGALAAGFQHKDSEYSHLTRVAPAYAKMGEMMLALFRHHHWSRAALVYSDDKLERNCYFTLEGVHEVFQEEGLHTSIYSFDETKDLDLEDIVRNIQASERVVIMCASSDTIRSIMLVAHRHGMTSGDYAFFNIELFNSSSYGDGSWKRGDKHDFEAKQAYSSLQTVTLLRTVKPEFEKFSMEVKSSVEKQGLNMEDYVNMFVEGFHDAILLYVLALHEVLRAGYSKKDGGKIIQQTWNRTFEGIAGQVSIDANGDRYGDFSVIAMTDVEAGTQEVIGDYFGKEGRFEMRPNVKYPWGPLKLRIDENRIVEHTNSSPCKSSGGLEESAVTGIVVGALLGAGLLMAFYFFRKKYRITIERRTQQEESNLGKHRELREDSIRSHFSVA
The assay can be described thus: Binding affinity for non-vasorelaxant receptor by competitive displacement of [125I]-AP(103-126) from rabbit lung membranes. It counts as tissue-based. To be noted: Oryctolagus cuniculus, Membrane, target entry is the homologue from another species. For orientation: In a radioligand displacement assay an active substance lowers the binding of a labelled ligand.

Assay [3] is filed under the species Oryctolagus cuniculus. The assay can be described thus: Binding affinity for vasorelaxant receptor by competitive displacement of [125I]-AP(103-126) from rabbit lung membranes. Conditions: Membrane. The assay is classed as tissue-based.
Assay [4] in a line: Apparent binding constant for vasorelaxant subclass of receptors. Details: species or system Oryctolagus cuniculus. The method in brief:
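Competitive binding assay on rabbit lung membranes, using atrial peptide analogues.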

Positions of bridges follow the written chain, without caps; N, C: chain ends. Non-standard residues stand in square brackets, D forms with d. Residues, ends and D or L forms follow the SMILES beside them. ξ: configuration not given here. Nva = CCC[C@H](N)C(=O)O; ξA = CC(N)C(=O)O

Drawing on ChEMBL document CHEMBL1124687, “Analogues of atriopeptin(103-125)amide having high binding selectivity” (J Med Chem, 1989), this text covers Ratio, Relative potency and Ki for six compounds.

On to `CCC[C@H](NC(=O)[C@@H]1CSSC[C@H](NC(=O)[C@H](CO)NC(=O)[C@@H](N)CO)C(=O)N[C@@H](Cc2ccccc2)C(=O)NCC(=O)NCC(=O)N[C@@H](CCCN=C(N)N)C(=O)N[C@@H]([C@@H](C)CC)C(=O)N[C@@H](CC(=O)O)C(=O)N[C@@H](CCCN=C(N)N)C(=O)N[C@@H]([C@@H](C)CC)C(=O)NCC(=O)N[C@@H](C)C(=O)N[C@@H](CCC(N)=O)C(=O)N[C@@H](CO)C(=O)NCC(=O)N[C@@H](CC(C)C)C(=O)N1)C(=O)N[C@@H](CC(N)=O)C(=O)N[C@@H](CO)C(=O)N[C@@H](Cc1ccccc1)C(=O)N[C@@H](CCCN=C(N)N)C(N)=O` (H-SSCFGGRIDRIGAQSGLC[Nva]NSFR-NH2; disulfide 3-18), for which the Ratio in assay [1] was 13. Also, the values for the Relative potency in assay [2] and in assay [3] were 0.63 and 0.047, respectively.
Regarding `CC[C@H](C)[C@@H]1NC(=O)[C@H](CCCN=C(N)N)NC(=O)[C@H](CC(=O)O)NC(=O)[C@H]([C@@H](C)CC)NC(=O)[C@H](CCCN=C(N)N)NC(=O)CNC(=O)CNC(=O)[C@H](Cc2ccccc2)NC(=O)[C@@H](NC(=O)[C@H](CO)NC(=O)[C@@H](N)CO)CSSC[C@@H](C(=O)NC(C)C(=O)N[C@@H](CC(N)=O)C(=O)N[C@@H](CO)C(=O)N[C@@H](Cc2ccccc2)C(=O)N[C@@H](CCCN=C(N)N)C(N)=O)NC(=O)[C@H](CC(C)C)NC(=O)CNC(=O)[C@H](CO)NC(=O)[C@H](CCC(N)=O)NC(=O)[C@H](C)NC(=O)CNC1=O` (some centres undefined) (H-SSCFGGRIDRIGAQSGLC[ξA]NSFR-NH2; disulfide 3-18), the Ratio in assay [1] was determined as 6. Besides, the results for the Relative potency in assay [2] and in assay [3] were 0.94 and 0.16, respectively.
With `CC[C@H](C)[C@@H]1NC(=O)[C@H](CCCN=C(N)N)NC(=O)[C@H](CC(=O)O)NC(=O)[C@H]([C@@H](C)CC)NC(=O)[C@H](CCCN=C(N)N)NC(=O)[C@@H](NC(=O)CNC(=O)[C@H](Cc2ccccc2)NC(=O)CNC(=O)[C@H](CO)NC(=O)[C@@H](N)CO)CSSC[C@@H](C(=O)NCC(=O)N[C@@H](CC(C)C)C(=O)NCC(=O)NCC(=O)N[C@@H](CC(N)=O)C(=O)N[C@@H](CO)C(=O)N[C@@H](Cc2ccccc2)C(=O)N[C@@H](CCCN=C(N)N)C(N)=O)NC(=O)[C@H](CCC(N)=O)NC(=O)[C@H](C)NC(=O)CNC1=O` (H-SSGFGCRIDRIGAQCGLGGNSFR-NH2; disulfide 6-15), the Ratio in assay [1] came to 118. The Relative potency in assay [2] came out at 1.3; in assay [3] it was 0.011. Moreover, in assay [4], the Ki came out at 7.4 nM.
As to `CC[C@H](C)[C@@H]1NC(=O)[C@H](CCCN=C(N)N)NC(=O)[C@H](CC(=O)O)NC(=O)[C@H]([C@@H](C)CC)NC(=O)[C@H](CCCN=C(N)N)NC(=O)[C@@H](NC(=O)CNC(=O)[C@H](Cc2ccccc2)NC(=O)CNC(=O)[C@H](CO)NC(=O)[C@@H](N)CO)CSSC[C@@H](C(=O)N[C@@H](CC(C)C)C(=O)NCC(=O)NCC(=O)N[C@@H](CC(N)=O)C(=O)N[C@@H](CO)C(=O)N[C@@H](Cc2ccccc2)C(=O)N[C@@H](CCCN=C(N)N)C(N)=O)NC(=O)[C@H](CO)NC(=O)[C@H](CCC(N)=O)NC(=O)[C@H](C)NC(=O)CNC1=O` (H-SSGFGCRIDRIGAQSCLGGNSFR-NH2; disulfide 6-16), the Ratio in assay [1] came to 1120. In addition, the Relative potency in assay [2] stood at 0.81; in assay [3], 0.00072.
On to `CC[C@H](C)[C@@H]1NC(=O)[C@H](CCCN=C(N)N)NC(=O)[C@H](CC(=O)O)NC(=O)[C@H]([C@@H](C)CC)NC(=O)[C@H](CCCN=C(N)N)NC(=O)[C@@H](NC(=O)CNC(=O)[C@H](Cc2ccccc2)NC(=O)[C@H](CO)NC(=O)[C@H](CO)NC(=O)[C@@H](N)CO)CSSC[C@@H](C(=O)NCC(=O)N[C@@H](CC(C)C)C(=O)NCC(=O)N[C@@H](CO)C(=O)N[C@@H](CC(N)=O)C(=O)N[C@@H](CO)C(=O)N[C@@H](Cc2ccccc2)C(=O)N[C@@H](CCCN=C(N)N)C(N)=O)NC(=O)[C@H](CCC(N)=O)NC(=O)[C@H](C)NC(=O)CNC1=O` (H-SSSFGCRIDRIGAQCGLGSNSFR-NH2; disulfide 6-15), for which the Ratio in assay [1] is 293. In addition, the Relative potency was determined as 0.44 in assay [2] and 0.0015 in assay [3].
As to `CCC[C@H](NC(=O)CNC(=O)[C@H](CC(C)C)NC(=O)CNC(=O)[C@@H]1CSSC[C@H](NC(=O)CNC(=O)[C@H](Cc2ccccc2)NC(=O)[C@H](CCC)NC(=O)[C@H](CO)NC(=O)[C@@H](N)CO)C(=O)N[C@@H](CCCN=C(N)N)C(=O)N[C@@H]([C@@H](C)CC)C(=O)N[C@@H](CC(=O)O)C(=O)N[C@@H](CCCN=C(N)N)C(=O)N[C@@H]([C@@H](C)CC)C(=O)NCC(=O)N[C@@H](C)C(=O)N[C@@H](CCC(N)=O)C(=O)N1)C(=O)N[C@@H](CC(N)=O)C(=O)N[C@@H](CO)C(=O)N[C@@H](Cc1ccccc1)C(=O)N[C@@H](CCCN=C(N)N)C(N)=O` (H-SS[Nva]FGCRIDRIGAQCGLG[Nva]NSFR-NH2; disulfide 6-15), the Ratio in assay [1] amounted to 286. Moreover, the Relative potency in assay [2] is 0.26; in assay [3], 0.00091.
